Results as given in ChEMBL document CHEMBL1799973, “Design, synthesis, and cytotoxic evaluation of acyl derivatives of 3-aminonaphtho[2,3-b]thiophene-4,9-dione, a quinone-based system” (J Med Chem, 2011).
Activity calls are given as the source filed them. The calls are words filed in the database; no cut-off is given here.

Tests used:
[1] = Antitumor activity against human MDA231 cells after 24 to 48 hrs by MTT assay; type: functional, cell-based; conditions: MDA-MB-231
Outline: (§1)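 MTT read-out. Cells grown at 37 °C in DMEM with 10 mM glucose, 10% fetal calf serum, penicillin/streptomycin and 2 mmol/L glutamine. Seeded at 10^5 cells per well and left 24 h to attach, then compound added over a range of concentrations and cells grown 24 or 48 h. MTT at 1 mg/mL for 2 h at 37 °C in the dark, formazan dissolved in DMSO, OD read at 550 nm. Values are % of vehicle control (0.5% DMSO); IC50 by linear and polynomial regression; triplicate.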

SW-620 = assay: Antitumor activity against human SW620 cells after 24 to 48 hrs by MTT assay; type: functional, cell-based; outline: as §1
U-937 = assay: Antitumor activity against human U937 cells after 24 to 48 hrs by MTT assay; type: functional, cell-based; outline: as §1
SK-MEL-28 = assay: Antitumor activity against human SK-MEL-28 cells after 24 to 48 hrs by MTT assay; type: functional, cell-based; outline: as §1
SF-295 = assay: Antitumor activity against human SF295 cells after 24 to 48 hrs by MTT assay; type: functional, cell-based; outline: as §1
SNB-19 = assay: Antitumor activity against human SNB19 cells after 24 to 48 hrs by MTT assay; type: functional, cell-based; outline: as §1
COLO 205 = assay: Antitumor activity against human COLO205 cells after 24 to 48 hrs by MTT assay; type: functional, cell-based; outline: as §1
HT-29 = assay: Antitumor activity against human HT-29 cells after 24 to 48 hrs by MTT assay; type: functional, cell-based; outline: as §1
Caco-2 [2] = assay: Antitumor activity against human undifferentiated Caco2 cells after 24 to 48 hrs by MTT assay; type: functional, cell-based; outline: as §1
Caco-2 [3] = assay: Antitumor activity against human differentiated Caco2 cells after 24 to 48 hrs by MTT assay; type: cell-based; outline: as §1
Homo sapiens [4] = species: Homo sapiens; assay: Inhibition of human topoisomerase 2-mediated relaxation of supercoiled pBR322 DNA relaxation at 5 uM after 6 mins by agarose gel electrophoresis
Outline: (§2)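 Compound at 5 or 10 μM. Run 6 min at 37 °C and stopped with EDTA/SDS/glycerol dye. Products run on 1% agarose in 0.5× TBE at 4 V/cm for 1 h, stained with ethidium bromide, bands quantified.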

Homo sapiens [5] = species: Homo sapiens; assay: Inhibition of human topoisomerase 2-mediated relaxation of supercoiled pBR322 DNA relaxation at 10 uM after 6 mins by agarose gel electrophoresis; outline: as §2
Homo sapiens [6] = species: Homo sapiens; assay: Inhibition of human topoisomerase 2-mediated relaxation of supercoiled pBR322 DNA relaxation at 0.04 to 0.92 uM after 6 mins by agarose gel electrophoresis
H9c2 = assay: Cardiotoxicity in rat H9c2 cells at 1 uM measured up to 120 hrs by MTT assay; type: toxicity, cell-based; conditions: h9c2, 120 h
Outline: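 Rat H9C2 cardiomyoblasts, passages 4–10, grown at 37 °C in DMEM with FBS, glutamine and penicillin/streptomycin. Plated at 2000 cells/well in quadruplicate and given compound at 1 μM for the indicated times. MTT reagent added for 2 h in the incubator, then absorbance read at 570 nm. Data are mean ± SD.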

MDA-MB-435 = assay: Antitumor activity against human MDA-MB-435 cells after 24 to 48 hrs by MTT assay; type: functional, cell-based
Outline: as §1, with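 “nm.” for “nm. Values are % of vehicle control (0.5% DMSO); IC50 by linear and polynomial regression; triplicate.”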

[7] = Antitumor activity against human IGROV cells after 24 to 48 hrs by MTT assay; type: functional, cell-based
Outline: as §1, with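 “nm.” for “nm. Values are % of vehicle control (0.5% DMSO); IC50 by linear and polynomial regression; triplicate.”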

Caco-2 [8] = assay: Selectivity index, ratio IC50 for undifferentiated human Caco2 cells to IC50 for differentiated human Caco2 cells; type: functional
Outline: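 Ratio of MTT IC50 in undifferentiated to differentiated Caco-2 cells. MTT conditions: 24 or 48 h exposure, formazan dissolved in DMSO, read at 550 nm, IC50 by regression, triplicate.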

MCF7 = assay: Cytotoxicity against human MCF7 cells; type: functional, cell-based; outline: as §1

| SMILES | IC50 [1] | IC50 (SW-620) | IC50 (U-937) | also measured |
| --- | --- | --- | --- | --- |
| COc1cccc2c1C(=O)c1c(O)c3c(c(O)c1C2=O)C[C@@](O)(C(=O)CO)C[C@@H]3O[C@H]1C[C@H](N)[C@H](O)[C@H](C)O1 [DOXORUBICIN] | 1.13 µM | 0.12 µM | 0.93 µM | IC50 (SK-MEL-28): 600 nM; IC50 (SF-295): 4.4 µM; IC50 (SNB-19): 800 nM; IC50 (COLO 205): 1500 nM; IC50 (HT-29): 1100 nM; IC50 (Caco-2 [2]): 6.7 µM; IC50 (Caco-2 [3]): 0.6 µM; inhibition (Homo sapiens [4]): Active; inhibition (Homo sapiens [5]): Active; inhibition (Homo sapiens [6]): Active; Activity (H9c2): Toxic |
| NCCC(=O)Nc1csc2c1C(=O)c1ccccc1C2=O.O=C(O)C(F)(F)F | 3.7 µM | 0.8 µM | 1.7 µM | IC50 (MDA-MB-435): 400 nM; IC50 (SK-MEL-28): 1500 nM; IC50 [7]: 1200 nM; IC50 (SF-295): 2.8 µM; IC50 (SNB-19): 1600 nM; IC50 (COLO 205): 400 nM; IC50 (HT-29): 600 nM; IC50 (Caco-2 [2]): 2.6 µM; IC50 (Caco-2 [3]): 6.1 µM; Ratio IC50 (Caco-2 [8]): 0.43 |
| CCN(CC)CC(=O)Nc1csc2c1C(=O)c1ccccc1C2=O | 8.5 µM | 4 µM | 5.1 µM |  |
| Nc1csc2c1C(=O)c1ccccc1C2=O | 11.3 µM | 4 µM | 10.1 µM | IC50 (MCF7): 3.2 µM |
| CCCNC(=O)Nc1csc2c1C(=O)c1ccccc1C2=O | 9.5 µM | 6.5 µM | 10.1 µM |  |
| O=C1c2ccccc2C(=O)c2c(NC(=O)[C@@H]3CCCN3)csc21 | 6.7 µM | 5.4 µM | 0.9 µM |  |
| O=C(CCS)Nc1csc2c1C(=O)c1ccccc1C2=O | 15.2 µM | 20.7 µM | 23.9 µM |  |
| NCCCC[C@H](N)C(=O)Nc1csc2c1C(=O)c1ccccc1C2=O | > 40 µM | > 40 µM | 20 µM |  |
| O=C(CN1CCOCC1)Nc1csc2c1C(=O)c1ccccc1C2=O | 7.1 µM | 10.8 µM | 4.3 µM |  |
| O=C(CCO)Nc1csc2c1C(=O)c1ccccc1C2=O | 9.2 µM | 20.3 µM | 15 µM |  |
